In the library only some 3.5% were active in any assay of this set; here they are far more common.
MrgX1 antagonist: blocks BAM8-22 activation of human MrgX1 receptor | B-score at 10 µM | AID 588676 | Q96LB2 | MRGX1-HEK293 calcium flux, Fluo-4, BAM8-22 antagonism; hits give low values | 310,000 tested, 1.3% active;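 active = calcium-response B-score plate-corrected more than 3 library SD below zero, starting fluorescence within 5 deviations, no agonist response on first addition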;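 also: peak minus trough fluorescence over baseline after final BAM8-22 challenge near maximal dose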
Target sequence (Q96LB2 whole entry, looked up): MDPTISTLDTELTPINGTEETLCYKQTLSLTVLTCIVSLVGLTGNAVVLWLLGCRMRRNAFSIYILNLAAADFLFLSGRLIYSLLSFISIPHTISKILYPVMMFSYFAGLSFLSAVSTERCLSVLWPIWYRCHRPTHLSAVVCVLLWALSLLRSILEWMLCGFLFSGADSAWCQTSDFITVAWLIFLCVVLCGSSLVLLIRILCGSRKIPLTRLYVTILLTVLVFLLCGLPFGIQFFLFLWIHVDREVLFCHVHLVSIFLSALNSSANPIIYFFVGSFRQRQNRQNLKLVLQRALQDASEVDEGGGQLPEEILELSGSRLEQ
RGS4 act: RGS4 potentiation or activation; AID 463111; B-score at 10 µM; HEK293 M3R/inducible RGS4, carbachol calcium flux Fluo4; hits give low values; 310,000 tested, 0.92% active;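 active = B-score of the integrated calcium signal more than 4 SD below the library mean, with starting fluorescence not abnormally high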;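 also: negative B-score means reduced calcium response which marks RGS4 activation or potentiation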
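test system = HEK293 cells with stable M3R and inducible RGS4 | schedule = recording 10 s baseline at 1 Hz, 100 s post-agonist | technique = Fluo4-AM (2 µM) calcium-flux fluorescence, kinetic read | measure = Agonist-evoked peak-minus-minimum fluorescence over baseline, integrated ratio, B score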
MrgX1 ag: human MrgX1 receptor agonism, primary screen; MrgX1-HEK293 cells, Fluo-4 calcium fluorescence, agonist mode; hits give high values; B-score at 10 µM; 310,000 tested, 0.44% active;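 active = calcium response B-score plate-corrected fluorescence ratio at least 3 library SD, with starting fluorescence B-score inside 5 SD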
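Test system: Stable human MrgX1 HEK293 cell line | Schedule: Overnight plating before 1 h dye loading | Read-out basis: Baseline-normalised fluorescence change ratio, B-scored | Detection: Kinetic calcium dye fluorescence, Fluo-4 NW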
MrgX1 allo act: human MrgX1 positive allosteric modulation, primary screen; Q96LB2; B-score at 10 µM; MrgX1-HEK293, Fluo-4 calcium flux, FDSS; hits give high values; 310,000 tested, 0.63% active; AID 588675;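 active = plate-corrected calcium response at least 3 library SD above typical, normal starting fluorescence, not activating the receptor alone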;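 also: compound read alongside a low EC10 to EC30 dose of BAM8-22 agonist; peak minus trough fluorescence over baseline measured at the second addition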
RGS4 inh: inhibitors of human RGS4; P49798; HEK293 M3R/RGS4 inducible, Fluo-4 calcium flux; hits give high values; triggered by carbachol at its EC20; B-score at 10 µM; 310,000 tested, 0.45% active; AID 463165;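 active = B-score, a plate-corrected calcium signal, over three deviations above library mean, with baseline fluorescence within five deviations of library mean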;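 also: RGS4 expression induced by doxycycline in cells with stable M3 receptor; B-score is computed from the integrated fluorescence ratio over baseline after carbachol; higher B-score means a larger calcium signal and so more RGS4 inhibition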
Target sequence (P49798 whole entry, looked up): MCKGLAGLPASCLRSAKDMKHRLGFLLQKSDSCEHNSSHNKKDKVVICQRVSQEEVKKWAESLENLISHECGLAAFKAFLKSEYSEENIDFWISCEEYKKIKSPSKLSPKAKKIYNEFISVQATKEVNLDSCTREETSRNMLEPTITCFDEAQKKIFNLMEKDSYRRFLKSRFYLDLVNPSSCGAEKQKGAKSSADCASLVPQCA
MrgX1 PAM conf: reconfirmed allosteric activator of human MrgX1 receptor; AID 602413; MrgX1-HEK293, Fluo-4 calcium fluorescence, FDSS; 1,200 tested, 13% active; shares compounds with MrgX1 allo act; activation (ratio percentage), % at 10 µM;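 active = ratio at least 3 SD above the weak peptide control, stable starting fluorescence, no direct agonism earlier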;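 also: compound followed by low BAM8-22 agonist challenge near EC20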
HEK293 Ca flux: MrgX1 antagonist counter-screen hit in parental HEK293 cells; shares compounds with MrgX1 antagonist; Fluo-4 calcium fluorescence, FDSS; fluorescence ratio F(max-min)/F0 at 10 µM; 4,000 tested, 2% active;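 active = duplicate-averaged calcium fluorescence ratio at least three times the standard deviation of buffer wells, a nonspecific response in parental cells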
HEK293 Ca counter: activity in parental HEK293 cells without MrgX1. shares compounds with MrgX1 antagonist. parental HEK293 calcium flux, Fluo-4 fluorescence ratio; hits give high values. fluorescence ratio F(max-min)/F0 at 10 µM. 4,000 tested, 0.4% active;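 active = calcium fluorescence ratio, averaged over duplicates, at least 3 SD of the buffer-well ratio, meaning a nonspecific response in receptor-free cells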;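 also: untransfected parental HEK293 lacking MrgX1 used as counterscreen for MrgX1 allosteric activators; fluorescence change taken during the second addition on a kinetic imager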
HEK293 Ca cntr2: activity in parental HEK293 cells lacking MrgX1 receptor. 4,000 tested, 8.7% active. fluorescence ratio F(max-min)/F0 at 10 µM. shares compounds with MrgX1 antagonist. Fluo-4 calcium fluorescence (FDSS); hits give high values;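 active = calcium fluorescence ratio at least three times the spread of buffer wells, meaning a non-specific response in parental cells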
Active calls of the source: *; i = inactive; nt = no result given.

SMILES | MrgX1 antagonist | RGS4 act | MrgX1 ag | MrgX1 allo act | RGS4 inh | MrgX1 PAM conf | HEK293 Ca flux | HEK293 Ca counter | HEK293 Ca cntr2
CCOC(=O)C1=C(C)NC(=O)CC1c1cc(OC)c(OC)cc1Br (stereo not given) | i | i | i | 14.7* | i | i | i | i | i
CNC(=S)N/N=C/c1c(C)nn(-c2ccccc2)c1Cl | i | i | i | i | i | nt | nt | nt | nt
OCCn1c(-c2ccc3c(c2)OCO3)csc1=Nc1ccccc1 | i | i | i | 11.6* | i | i | i | i | i
CCOc1ccc(-c2[nH]ncc2-c2csc(C)n2)c(O)c1 | i | i | i | i | i | nt | nt | nt | nt
O=C(CCc1ccccc1)NC(=S)Nc1cccc(Br)c1 | i | i | i | 8.95* | i | i | i | i | i
O=C(CC1C(=O)NCCN1Cc1ccccc1)NCCN1CCCCC1=O (stereo not given) | i | i | i | 9.38* | i | i | i | i | i
O=C(CCCc1cccs1)N1CCN(S(=O)(=O)c2ccccc2Br)CC1 | i | i | i | i | i | nt | nt | nt | nt
Cc1cc(OCC(=O)Nc2ccccc2N2CCCCC2)ccc1C(C)C | i | i | i | 6.87* | i | i | i | i | i
CC(CNC(=O)CN1C(=O)c2cccnc2Oc2ccc(Cl)cc21)c1ccccc1 (stereo not given) | i | i | i | 12.4* | i | i | i | i | i
CCN1CCN(c2nc(Nc3ccc(NC(C)=O)cc3)nc(Nc3ccc(NC(C)=O)cc3)n2)CC1 | i | i | i | 29.2* | i | i | i | i | i
c1ccc2nc3ccccc3nc2c1 | i | i | i | i | i | nt | nt | nt | nt
O=C(N/N=C/c1ccc2c(c1)OCO2)C(O)c1ccccc1 (stereo not given) | i | i | i | i | i | nt | nt | nt | nt
COc1cc(C(C)=O)ccc1Oc1cc(NN2CCCCC2)c([N+](=O)[O-])cc1[N+](=O)[O-] | i | i | i | i | i | nt | nt | nt | nt
Nc1nc(C23CC4CC(CC(Cl)(C4)C2)C3)cs1 | i | i | i | i | i | nt | nt | nt | nt
O=C(NCCc1cn2ccccc2n1)c1cc(COc2ccc3ncccc3c2)on1 | i | i | i | 8.93* | i | 5.7%* | i | i | i
O=C(NCCc1csc(-c2cccnc2)n1)c1cccc(Cl)c1 | i | i | i | 9.61* | i | i | i | i | i
O=S(=O)(NCc1ccco1)c1ccccc1Br | i | i | i | i | i | nt | nt | nt | nt
CCc1c(C)nc2cc(-c3ccc(OC)c(OC)c3)nn2c1N1CCCC1 | i | i | i | 16.9* | i | i | i | i | i
Cc1cccc(C)c1NC1=NC(=S)N(c2ccc(C(=O)O)cc2)C12CCCCC2 | i | i | i | 7.24* | i | i | i | i | i
O=C(COC(=O)/C=C/C(=O)OCC(=O)NC12CC3CC(CC(C3)C1)C2)NC12CC3CC(CC(C3)C1)C2 | i | i | i | i | i | nt | nt | nt | nt
Cc1cc(Cl)ccc1NC(=S)NCC(O)c1ccccc1 (stereo not given) | i | i | i | 22.3* | i | i | i | i | i
O=C(Nc1nnc(-c2ccccc2Cl)o1)c1ccc(S(=O)(=O)N2CCCCCC2)cc1 | i | i | i | 8.64* | i | i | i | i | i
CN1CCCC(OC(=O)c2ccccc2Br)C1 (stereo not given) | i | i | i | 6.57* | i | i | i | i | i
Cc1ccn(CCC(=O)N2CCc3ccccc32)n1 | i | i | i | i | i | nt | nt | nt | nt
Cc1nc(C)c(-c2csc(Nc3cccc(O)c3)n2)s1 | i | i | i | i | i | nt | nt | nt | nt
SMILES | MrgX1 antagonist | RGS4 act | MrgX1 ag | MrgX1 allo act | RGS4 inh | MrgX1 PAM conf | HEK293 Ca flux | HEK293 Ca counter | HEK293 Ca cntr2
CCNC(=S)NN(c1ccccc1)c1ccccc1 | i | i | i | i | i | nt | nt | nt | nt
Cc1ccccc1OCC(=O)N1CCc2ccccc2C1 | i | i | i | i | i | nt | nt | nt | nt
Cc1cc(O)c(C(C[N+](=O)[O-])c2ccc(Cl)cc2Cl)c(=O)o1 (stereo not given) | i | i | i | i | i | nt | nt | nt | nt
O=C(O)CCCCCN1C(=O)C2CCCCC2C1=O (stereo not given) | i | i | i | i | i | nt | nt | nt | nt
O=C(c1ccc2c(c1)OCO2)N1CCN(c2ccc(Cl)cc2)CC1 | i | i | i | i | i | nt | nt | nt | nt
CC(C)CCN1CCN(Cc2cccc(C(F)(F)F)c2)CC1CCO (stereo not given) | i | i | i | i | i | nt | nt | nt | nt
Cc1cc(C)c(C#N)c(Sc2ccc(N)cc2)n1 | i | i | i | 11.9* | i | i | i | i | i
Oc1cc(Br)ccc1C=Nc1ccc(N2CCCCC2)cc1 | i | i | i | i | i | nt | nt | nt | nt
CC(SCC(=O)NC12CC3CC(CC(C3)C1)C2)C(=O)O (stereo not given) | i | i | i | i | i | nt | nt | nt | nt
C[C@@H]1NC(=O)N[C@@H]1CCCCCC(=O)O | i | i | i | i | i | nt | nt | nt | nt
CC(=O)/C(=C(/O)c1ccccc1)c1nc2ccccc2[nH]1 | i | i | i | 11.8* | i | i | i | i | i
COC(=O)c1cc2sccc2n1Cc1nc(-c2cccc(Cl)c2)oc1C | i | i | i | i | i | nt | nt | nt | nt
CS(=O)(=O)N(CC(=O)N1CCN(c2ccc(F)cc2)CC1)c1ccc(F)c(Cl)c1 | i | i | i | 6.82* | i | i | i | i | i
CCOC(=O)c1[nH]c2ccc(OC)cc2c1NC(=O)CN1CCc2ccccc2C1 | i | i | i | 8.12* | i | i | i | i | i
CCC(C)(C(=O)NC1CCCC1)N(Cc1cccs1)C(=O)c1ccccn1 (stereo not given) | i | i | i | i | i | nt | nt | nt | nt

Screening results (PubChem)
